This is an account of results in ChEMBL document CHEMBL5584332, “Structure and Biosynthesis of Perochalasins A-C, Open-Chain Merocytochalasans Produced by the Marine-Derived Fungus Peroneutypa sp. M16” (J Nat Prod, 2024).

Data set [1] deals with Plasmodium falciparum. Put plainly: Antiplasmodial activity against Plasmodium falciparum 3D7. It counts as functional, organism-based. Put shortly:
(§1)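 In vitro asexual P. falciparum growth inhibition, reported as IC50. The strains were chloroquine-sensitive 3D7; Dd2, resistant to CQ, SDX, PYR, MQ and CYC; TM90C6B, resistant to CQ, PYR and ATO; and 3D7r_MMV848, resistant to MMV692848. A standard antimalarial served as control for each resistant strain. Values are mean ± standard deviation of two independent experiments run in triplicate.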

Data set [2] concerns Plasmodium falciparum. In words: Antiplasmodial activity against drug-resistant Plasmodium falciparum Dd2. It counts as functional, organism-based. A digest of the protocol:
as §1

In data set [3] the test system is Plasmodium falciparum. Put plainly: Resistance index, ratio of IC50 for drug-resistant Plasmodium falciparum Dd2 to IC50 for Plasmodium falciparum 3D7. It counts as functional. A digest of the protocol: (§2)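 Resistance index computed as IC50 against the resistant strain divided by IC50 against 3D7. IC50 values are mean ± standard deviation of two independent experiments in triplicate. Resistant strains: Dd2 (CQ, SDX, PYR, MQ, CYC), TM90C6B (CQ, PYR, ATO) and 3D7r_MMV848 (MMV692848).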

Data set [4] deals with Plasmodium falciparum. Put plainly: Antiplasmodial activity against drug-resistant Plasmodium falciparum TM90C6B. It counts as functional, organism-based. A digest of the protocol:
as §1

The subject of data set [5] is Plasmodium falciparum. In words: Resistance index, ratio of IC50 for drug-resistant Plasmodium falciparum TM90C6B to IC50 for Plasmodium falciparum 3D7. It counts as functional. A digest of the protocol: as §2
The test system of data set [6] is Plasmodium falciparum. Put plainly: Antiplasmodial activity against drug-resistant Plasmodium falciparum 3D7r_MMV848. It counts as functional, organism-based. Put shortly:
as §1

Data set [7] concerns Plasmodium falciparum. Put plainly: Resistance index, ratio of IC50 for drug-resistant Plasmodium falciparum 3D7r_MMV848 to IC50 for Plasmodium falciparum 3D7. It counts as functional. A digest of the protocol: as §2
A short description of data set [8]: Cytotoxicity against human HepG2 cells. It counts as toxicity, cell-based.
Data set [9] is described as follows: Selectivity index, ratio of IC50 for human HepG2 cells to IC50 for Plasmodium falciparum 3D7. The following applies: HepG2 cells versus Plasmodium falciparum 3D7, read-out: Ratio IC50. It counts as toxicity.

The IC50 is the concentration at which inhibition is half-maximal. A higher IC50 goes with lower potency. Consider `CC1=C(C)[C@H]2[C@H](Cc3ccc(O)cc3)NC(=O)[C@]23OC(=O)C/C=C(/C)C(=O)[C@@H](C)C/C=C/[C@H]3[C@@H]1O`, for which the IC50 was 4.4 µM with Plasmodium falciparum [1]; 7 µM with Plasmodium falciparum [2]; 6 µM in the data set on Plasmodium falciparum [4]; 4 µM in the data set with Plasmodium falciparum [6]; over 100 µM in data set [8]. Besides, the “Ratio IC50” value in the data set with Plasmodium falciparum [3] was 1.6; in the data set on Plasmodium falciparum [5] it was 1.4; with Plasmodium falciparum [7], 0.9. Also, the selectivity ratio in data set [9] was over 23.
`CC(C)c1c(C(=O)Nc2ccccc2)c(-c2ccccc2)c(-c2ccc(F)cc2)n1CC[C@@H](O)C[C@@H](O)CC(=O)O` [ATORVASTATIN] came in with an IC50 in the data set with Plasmodium falciparum [4] of over 1 µM. The “Ratio IC50” value in the data set with Plasmodium falciparum [5] is on record as over 1428.
The compound `CCc1nc(N)nc(N)c1-c1ccc(Cl)cc1` [PYRIMETHAMINE] came in with an IC50 with Plasmodium falciparum [2] of over 10 µM. In the data set with Plasmodium falciparum [3], the “Ratio IC50” value was over 166.
